From ChEMBL document CHEMBL1649391, “A systematic protocol for the characterization of Hsp90 modulators” (Bioorg Med Chem, 2011)
pIC50: −log10 of the molar value. The source made the active and inactive calls. No cut-off for these calls is given here.

How the values were obtained:
[1] = molecular target: Heat shock protein HSP 90-beta (Homo sapiens) (UniProt P08238); assay: Inhibition of HSP90 in human MCF7 cells assessed as degradation of Hsp70 protein up to 50 uM after 48 hrs by Western blotting; format: cell-based
Outline: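 MCF-7 cells were grown in DMEM/F-12 with nonessential amino acids, 2 mM glutamine, penicillin/streptomycin and 10% FBS at 37 °C and 5% CO2. Cells were seeded at 1×10⁶ per dish and left to attach overnight. They were then exposed to varying compound concentrations for 48 h, harvested, and Western blotted for Hsp90 client proteins and Hsp70.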

[2] = molecular target: T1, Heat shock protein HSP 90 (Oryctolagus cuniculus) (UniProt P11500); assay: Modulation proteolytic fingerprint of HSP90 in rabbit reticulocyte lysates at 10 uM after 5 mins by SDS-PAGE analysis in presence of 125 ug/ml of trypsin
T1 sequence (whole entry): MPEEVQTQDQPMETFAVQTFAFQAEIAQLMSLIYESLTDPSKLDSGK
Outline: (§1)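 TnT rabbit reticulocyte lysate (50% v/v) with an ATP-regenerating system (10 mM creatine phosphate, 20 units/mL creatine phosphokinase) and 75 mM KCl. Drug or vehicle was added for 5 min at 37 °C, then the mix was chilled. TPCK-trypsin (0, 50 or 125 μg/ml) was added on ice for 6 min. Reactions were stopped by boiling in SDS sample buffer, then run on SDS-PAGE and Western blotted with antibodies to the Hsp90 N-terminus and C-terminus.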

[3] = molecular target: Heat shock protein HSP 90-alpha (Homo sapiens) (UniProt P07900); assay: Inhibition of human HSP90alpha expressed in yeast PP30 cells co-expressing HSF-lacZ reporter assessed as inhibition of heat stress-induced response at 100 uM after 3 hrs; format: cell-based
Outline: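 Yeast PP30 carrying human Hsp90α as its sole Hsp90 was transformed with a 3×HSE-lacZ reporter and grown at 30 °C in uracil-dropout 2% glucose medium to 2–3×10⁶ cells/ml. Cells were treated with compound, then heat-shocked for 1 h at 39 °C. In lysates, β-galactosidase was read with ONPG in buffer Z pH 7.0 at 30 °C, stopped with Na2CO3, read at OD420 and normalized to protein.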

[4] = test system: LNCaP; assay: Antiproliferative activity against human LNCAP cells; format: functional, cell-based
[5] = molecular target: Heat shock protein HSP 90-beta (Homo sapiens) (UniProt P08238); assay: Displacement of novobiocin bound sepharose from HSP90 after 5 mins by affinity chromatography analysis
Outline: (§2)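 Lysate with the ATP-regenerating mix was preincubated for 5 min at 37 °C, then loaded onto novobiocin-epoxy-sepharose or onto geldanamycin-derivatized AffiGel beads blocked with BSA. Columns were washed with 20 volumes of buffer containing 0.15 M NaCl. Bound Hsp90 was eluted with a linear 0–5 mM compound gradient in the dark at 4 °C. Eluates were run on 12.5% SDS-PAGE and immunoblotted for Hsp90.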

[6] = molecular target: Heat shock protein HSP 90-beta (Homo sapiens) (UniProt P08238); assay: Inhibition of HSP90 binding to Cdc37 in human SKBR-3 cells by Western blotting; format: cell-based
Outline: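 SKBr-3 cells were treated for 24 h at 0–10 μM. Cells were lysed in NP-40/molybdate Tris buffer pH 7.4 for 2 h at 4 °C, then centrifuged. Lysate protein (500 μg) was immunoprecipitated with anti-Hsp90 for 2 h, then with protein G agarose overnight at 4 °C. Washed precipitates were immunoblotted for Hsp90 and Cdc37.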

[7] = molecular target: T1, Heat shock protein HSP 90 (Oryctolagus cuniculus); assay: Modulation proteolytic fingerprint of HSP90 in rabbit reticulocyte lysates at 20 uM after 5 mins by SDS-PAGE analysis in presence of 125 ug/ml of trypsin; outline: as §1
[8] = molecular target: Heat shock protein HSP 90-beta (Homo sapiens) (UniProt P08238); assay: Displacement of geldanamycin bound sepharose from HSP90 after 5 mins by affinity chromatography analysis; outline: as §2
[9] = test system: LNCaP; assay: Ratio of compound IC50 to KU135 IC50 for human LNCAP cells; format: functional
[10] = Ratio of compound IC50 to KU135 IC50 for human LNCaP-LN3 cells; format: functional

Heat shock protein HSP 90-beta (Homo sapiens), sequence (P08238 whole entry): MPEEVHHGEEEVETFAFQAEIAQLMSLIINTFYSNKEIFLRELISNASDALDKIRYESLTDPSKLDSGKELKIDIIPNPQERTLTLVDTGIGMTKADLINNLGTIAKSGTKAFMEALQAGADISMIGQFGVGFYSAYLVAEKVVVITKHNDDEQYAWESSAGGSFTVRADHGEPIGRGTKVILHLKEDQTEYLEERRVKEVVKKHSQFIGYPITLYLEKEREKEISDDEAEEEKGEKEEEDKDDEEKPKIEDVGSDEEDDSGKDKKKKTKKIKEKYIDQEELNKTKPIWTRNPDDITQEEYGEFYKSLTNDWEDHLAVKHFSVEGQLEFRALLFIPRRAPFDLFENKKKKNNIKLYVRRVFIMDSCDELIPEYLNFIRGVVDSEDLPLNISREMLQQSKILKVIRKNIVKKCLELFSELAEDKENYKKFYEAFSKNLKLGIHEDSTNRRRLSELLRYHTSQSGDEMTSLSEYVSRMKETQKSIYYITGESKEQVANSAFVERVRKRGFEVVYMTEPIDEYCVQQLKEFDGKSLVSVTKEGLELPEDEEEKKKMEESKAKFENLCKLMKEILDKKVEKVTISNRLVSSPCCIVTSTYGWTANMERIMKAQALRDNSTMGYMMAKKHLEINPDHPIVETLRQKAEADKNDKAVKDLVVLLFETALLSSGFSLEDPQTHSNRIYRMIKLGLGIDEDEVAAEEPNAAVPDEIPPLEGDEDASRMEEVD

In the case of CO[C@@H]1[C@@H](OC(N)=O)[C@@H](O)[C@H](Oc2ccc3c(O)c(NC(=O)c4ccc(O)c(CC=C(C)C)c4)c(=O)oc3c2C)OC1(C)C [NOVOBIOCIN], the Activity [1] was “inactive”, the Activity [2] was “Active” and the Activity [3] was “Active”. For the same compound, the pIC50 [4] was 6.38 and the Activity [5] was “inactive”.

In the case of COc1cccc(-c2cc(C(=O)Nc3cc4ccc(O[C@@H]5OC(C)(C)[C@H](OC)[C@@H](O)[C@H]5O)c(OC)c4oc3=O)ccc2OC)c1, the Activity [1] was “inactive”, the Activity [2] was “Active” and the Activity [4] was “inactive”.

With CO[C@@H]1[C@@H](O)[C@@H](O)[C@H](Oc2ccc3cc(NC(C)=O)c(=O)oc3c2C)OC1(C)C the Activity [1] was “inactive” and the Activity [2] was “Active”.

For CO[C@@H]1[C@@H](O)[C@@H](O)[C@H](Oc2ccc3cc(NC(=O)CCCCCCC(=O)Nc4cc5ccc(O[C@H]6OC(C)(C)[C@@H](OC)[C@H](O)[C@@H]6O)cc5oc4=O)c(=O)oc3c2C)OC1(C)C, the Activity [1] was “inactive” and the Activity [2] was “Active”.

With CC(=O)O[C@@H]1C[C@H]2C(C)(C)C(=O)C=C[C@]2(C)[C@H]2CC[C@@]3(C)[C@H](c4ccoc4)OC(=O)[C@H]4O[C@]43[C@@]21C the Activity [1] was “inactive”, the Activity [6] was “Dose-dependent effect” and the Activity [7] was “Active”. For the same compound, the Activity [4] was “inactive” and the Activity [8] was “Active”.

With CC1=C(O)C(=O)C=C2C1=CC=C1[C@@]2(C)CC[C@@]2(C)[C@@H]3C[C@](C)(C(=O)O)CC[C@]3(C)CC[C@]12C the Activity [1] was “inactive”, the Activity [6] was “Dose-dependent effect” and the Activity [7] was “Active”. The Activity [4] was “inactive” and the Activity [8] was “Active”.

For COc1cccc(-c2cc(C(=O)Nc3cc4cc(OC)c(OC(C)=O)c(C)c4oc3=O)ccc2OC)c1, the Activity [1] was “inactive”, the Activity [2] was “Active” and the Activity [3] was “Active”. For the same compound, the “Ratio IC50” value [9] was 1000 and the “Ratio IC50” value [10] was 1000.

For O=C(O)CCc1nn(Cc2ccc(Cl)cc2Cl)c2cc(C(F)(F)F)ccc12, the Activity [1] was “inactive”, the Activity [6] was “Dose-dependent effect” and the Activity [7] was “Active”. For the same compound, the Activity [4] was “inactive” and the Activity [8] was “Active”.

For CO[C@@H]1[C@@H](O)[C@@H](O)[C@H](Oc2ccc3cc(NC(C)=O)c(=O)oc3c2)OC1(C)C, the Activity [1] was “inactive” and the Activity [2] was “Active”.

With CO[C@@H]1[C@@H](OC(=O)c2ccc(C)[nH]2)[C@@H](O)[C@@H](Oc2ccc3c(O)c(NC(=O)c4c[nH]c(C(=O)Nc5c(O)c6ccc(O[C@H]7OC(C)(C)[C@H](OC)[C@@H](OC(=O)c8ccc(C)[nH]8)[C@H]7O)c(C)c6oc5=O)c4C)c(=O)oc3c2C)OC1(C)C the Activity [1] was “inactive”, the Activity [2] was “Active” and the Activity [4] was “inactive”.
